Experimental data: ChEMBL document CHEMBL5661979, “Pharmacological inhibition of BMK1 suppresses tumor growth through promyelocytic leukemia protein” (Cancer Cell, 2010)
pIC50: −log10 of the molar value. The source made the active and inactive calls. No cut-off for these calls is given here.

Columns and labels:
[1] = biological target: T1, Glycogen synthase kinase-3 alpha (Homo sapiens, UniProt P49840); assay: Inhibition of GSK3A in human HeLa cells lysate pre incubated for 15 mins followed by ATP acyl phosphate probe addition and measured after 10 mins by LC-MS/MS analysis; format: subcellular
Target sequence in this assay (P49840 whole entry): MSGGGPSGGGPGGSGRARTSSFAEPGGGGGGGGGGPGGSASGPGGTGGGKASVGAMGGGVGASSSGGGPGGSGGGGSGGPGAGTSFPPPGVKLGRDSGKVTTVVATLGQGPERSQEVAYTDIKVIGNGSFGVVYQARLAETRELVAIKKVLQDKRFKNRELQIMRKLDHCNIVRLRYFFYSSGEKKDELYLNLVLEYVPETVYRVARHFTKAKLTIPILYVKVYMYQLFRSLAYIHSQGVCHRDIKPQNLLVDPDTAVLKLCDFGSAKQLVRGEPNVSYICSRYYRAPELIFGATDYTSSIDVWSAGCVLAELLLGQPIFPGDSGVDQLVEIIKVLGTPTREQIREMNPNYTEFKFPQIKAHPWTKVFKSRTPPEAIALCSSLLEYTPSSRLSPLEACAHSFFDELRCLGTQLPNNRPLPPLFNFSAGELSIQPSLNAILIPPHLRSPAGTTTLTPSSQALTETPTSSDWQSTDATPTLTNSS

[2] = biological target: Dual specificity mitogen-activated protein kinase kinase; MEK1/2 (Homo sapiens, UniProt P36507+Q02750); assay: Inhibition of MAP2K1/MAP2K2 in human HeLa cells lysate pre incubated for 15 mins followed by ATP acyl phosphate probe addition and measured after 10 mins by LC-MS/MS analysis; format: subcellular
[3] = biological target: Ribosomal protein S6 kinase alpha-5 (Homo sapiens, UniProt O75582); assay: Inhibition of MSK1 domain 1 K2 site in human HeLa cells lysate pre incubated for 15 mins followed by ADP acyl phosphate probe addition and measured after 10 mins by LC-MS/MS analysis; format: subcellular
[4] = biological target: T2, EKC/KEOPS complex subunit TP53RK (Homo sapiens) (UniProt Q96S44); assay: Inhibition of PRPK in human HeLa cells lysate at 50 uM pre incubated for 15 mins followed by ADP acyl phosphate probe addition and measured after 10 mins by LC-MS/MS analysis relative to control; format: subcellular; conditions: time 25.0 min
T2 sequence (whole entry): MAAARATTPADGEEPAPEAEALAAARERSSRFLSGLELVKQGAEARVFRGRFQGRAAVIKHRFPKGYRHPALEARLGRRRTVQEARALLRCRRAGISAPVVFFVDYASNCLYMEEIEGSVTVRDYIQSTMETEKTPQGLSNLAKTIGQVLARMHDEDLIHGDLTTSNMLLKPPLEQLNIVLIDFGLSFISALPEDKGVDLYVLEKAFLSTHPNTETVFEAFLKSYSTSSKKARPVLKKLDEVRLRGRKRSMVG

[5] = Inhibition of PRKX/PRKY in human HeLa cells lysate at 50 uM pre incubated for 15 mins followed by ADP acyl phosphate probe addition and measured after 10 mins by LC-MS/MS analysis relative to control; conditions: 25 min, condition cancer
[6] = biological target: Peripheral plasma membrane protein CASK (Homo sapiens) (UniProt O14936); assay: Inhibition of CASK in human HeLa cells lysate at 10 uM pre incubated for 15 mins followed by ADP acyl phosphate probe addition and measured after 10 mins by LC-MS/MS analysis relative to control; format: subcellular; conditions: time 25.0 min
In short: (§1)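 KiNativ profiling in HeLa lysate (5 mg/mL total protein). Lysate incubated 15 min with inhibitor at 50, 10, 2, 0.8 or 0 μM. ATP or ADP acylphosphate probe then added (5 μM final) and reacted 10 min. Reaction stopped with urea and analysed by targeted MS, using up to four fragment ions per kinase peptide-probe conjugate. % inhibition taken against untreated lysate. Run in duplicate.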

[7] = biological target: Serine/threonine-protein kinase PLK1 (Homo sapiens, UniProt P53350); assay: Inhibition of PLK1 in human HeLa cells lysate at 2 uM pre incubated for 15 mins followed by ADP acyl phosphate probe addition and measured after 10 mins by LC-MS/MS analysis relative to control; format: subcellular; conditions: time 25.0 min
[8] = biological target: T1, Glycogen synthase kinase-3 alpha; assay: Inhibition of GSK3A in human HeLa cells lysate at 50 uM pre incubated for 15 mins followed by ATP acyl phosphate probe addition and measured after 10 mins by LC-MS/MS analysis relative to control; format: subcellular; conditions: time 25.0 min
Target sequence in this assay (P49840 2-483 limits assumed): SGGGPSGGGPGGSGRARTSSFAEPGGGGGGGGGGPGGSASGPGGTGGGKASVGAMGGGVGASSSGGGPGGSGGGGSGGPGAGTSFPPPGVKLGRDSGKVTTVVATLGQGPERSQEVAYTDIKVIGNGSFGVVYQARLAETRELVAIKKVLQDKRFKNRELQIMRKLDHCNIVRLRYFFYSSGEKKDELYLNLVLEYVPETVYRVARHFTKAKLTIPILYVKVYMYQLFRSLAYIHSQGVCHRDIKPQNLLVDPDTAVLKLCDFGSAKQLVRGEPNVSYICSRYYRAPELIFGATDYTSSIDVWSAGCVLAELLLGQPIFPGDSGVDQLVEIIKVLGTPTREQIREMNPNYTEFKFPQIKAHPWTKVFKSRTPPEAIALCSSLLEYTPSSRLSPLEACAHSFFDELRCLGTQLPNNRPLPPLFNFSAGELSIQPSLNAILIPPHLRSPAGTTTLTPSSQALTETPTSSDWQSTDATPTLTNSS

[9] = biological target: Serine/threonine-protein kinase MRCK beta (Homo sapiens, UniProt Q9Y5S2); assay: Inhibition of MRCKB in human HeLa cells lysate at 50 uM pre incubated for 15 mins followed by ATP acyl phosphate probe addition and measured after 10 mins by LC-MS/MS analysis relative to control; format: subcellular; conditions: time 25.0 min
[10] = Inhibition of SRC/FYN/YES in human HeLa cells lysate at 50 uM pre incubated for 15 mins followed by ATP acyl phosphate probe addition and measured after 10 mins by LC-MS/MS analysis relative to control; conditions: 25 min, condition cancer
[11] = biological target: T3, Aurora kinase A (Homo sapiens) (UniProt O14965); assay: Inhibition of AurA in human HeLa cells lysate at 10 uM pre incubated for 15 mins followed by ATP acyl phosphate probe addition and measured after 10 mins by LC-MS/MS analysis relative to control; format: subcellular; conditions: time 25.0 min
T3 sequence (whole entry): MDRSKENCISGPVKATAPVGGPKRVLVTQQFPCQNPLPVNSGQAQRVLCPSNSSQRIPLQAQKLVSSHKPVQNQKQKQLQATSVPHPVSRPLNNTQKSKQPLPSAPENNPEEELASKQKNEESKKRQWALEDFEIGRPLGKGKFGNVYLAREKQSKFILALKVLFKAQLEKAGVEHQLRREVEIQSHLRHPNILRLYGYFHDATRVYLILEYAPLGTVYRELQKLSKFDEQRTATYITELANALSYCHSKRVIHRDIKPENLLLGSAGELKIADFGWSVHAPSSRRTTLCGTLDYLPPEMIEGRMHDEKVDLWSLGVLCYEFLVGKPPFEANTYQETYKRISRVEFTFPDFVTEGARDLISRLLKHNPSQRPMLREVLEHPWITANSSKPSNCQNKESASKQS
In short: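 KiNativ-type profiling in HeLa lysate (5 mg/mL total protein). Lysate preincubated 15 min with inhibitor at 50, 10, 2, 0.8 or 0 μM, then ATP or ADP acylphosphate probe added (5 μM final) for 10 min. Reaction stopped with urea and analysed by targeted MS, using up to four fragment ions per kinase peptide-probe conjugate. % inhibition calculated against untreated lysate. Duplicate reactions.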

[12] = biological target: Cyclin-dependent kinase 8/19 (Homo sapiens, UniProt P49336+Q9BWU1); assay: Inhibition of CDK8/CDK11 in human HeLa cells lysate at 2 uM pre incubated for 15 mins followed by ATP acyl phosphate probe addition and measured after 10 mins by LC-MS/MS analysis relative to control; format: subcellular; conditions: time 25.0 min; in short: as §1
[13] = biological target: Cyclin-dependent kinase 2 (Homo sapiens, UniProt P24941); assay: Inhibition of CDK2 K1 site in human HeLa cells lysate at 2 uM pre incubated for 15 mins followed by ATP acyl phosphate probe addition and measured after 10 mins by LC-MS/MS analysis relative to control; format: subcellular; conditions: time 25.0 min; in short: as §1
[14] = biological target: Serine/threonine-protein kinase greatwall (Homo sapiens) (UniProt Q96GX5); assay: Inhibition of MASTL in human HeLa cells lysate at 2 uM pre incubated for 15 mins followed by ATP acyl phosphate probe addition and measured after 10 mins by LC-MS/MS analysis relative to control; format: subcellular; conditions: time 25.0 min
[15] = AUCinfinity in Sprague-Dawley rat at 2 mg/kg, po measured up to 8 hrs by LC-MS/MS analysis; format: ADME, organism-based; conditions: in vivo
In short: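 Sprague-Dawley rats given one intravenous dose or one oral dose of 2 mg/kg. Plasma drug concentrations were followed over time, with samples taken out to 8 hr after dosing. PK parameters (clearance, volume of distribution, half-life, oral bioavailability, Cmax) were calculated from these concentration–time data.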

[16] = Toxicity in C57Bl/6 mouse assessed as effect on creatinine level at 50 mg/kg, ip for 14 days (reference value: < 0.2 mg/dl); format: organism-based; conditions: in vivo, 336 h, time 14 day
Lewis lung carcinoma = assay: Antitumor activity against mouse LL2 cells allografted in C57Bl/6 mouse assessed as decrease in BrdU incorporation in cell nuclei in tumor at 50 mg/kg, ip by fluorescence microscopic analysis; format: functional, organism-based
In short: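 HeLa or LL/2 tumor sections from treated and control xenograft mice were stained with anti-BrdU antibody and DAPI and imaged by fluorescence microscopy. n = 6 mice, 9 slices.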

Serine/threonine-protein kinase PLK1, sequence (P53350 whole entry): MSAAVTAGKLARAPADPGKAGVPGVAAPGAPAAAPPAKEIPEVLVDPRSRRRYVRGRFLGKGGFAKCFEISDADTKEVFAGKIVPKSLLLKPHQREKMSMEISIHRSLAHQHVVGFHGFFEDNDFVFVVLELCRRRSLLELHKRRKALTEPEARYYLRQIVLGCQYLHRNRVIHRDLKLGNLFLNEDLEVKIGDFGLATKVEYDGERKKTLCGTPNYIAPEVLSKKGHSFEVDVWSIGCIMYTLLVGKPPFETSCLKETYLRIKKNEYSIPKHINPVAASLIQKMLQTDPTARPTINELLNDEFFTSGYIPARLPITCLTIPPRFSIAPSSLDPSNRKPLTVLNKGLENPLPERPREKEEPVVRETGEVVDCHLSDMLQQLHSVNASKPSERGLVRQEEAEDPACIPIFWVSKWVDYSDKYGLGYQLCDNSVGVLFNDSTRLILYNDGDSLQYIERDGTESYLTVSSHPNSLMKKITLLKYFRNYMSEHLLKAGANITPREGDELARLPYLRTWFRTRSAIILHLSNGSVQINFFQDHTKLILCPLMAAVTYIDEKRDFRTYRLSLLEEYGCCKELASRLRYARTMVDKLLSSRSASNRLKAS
Serine/threonine-protein kinase MRCK beta, sequence (Q9Y5S2 whole entry): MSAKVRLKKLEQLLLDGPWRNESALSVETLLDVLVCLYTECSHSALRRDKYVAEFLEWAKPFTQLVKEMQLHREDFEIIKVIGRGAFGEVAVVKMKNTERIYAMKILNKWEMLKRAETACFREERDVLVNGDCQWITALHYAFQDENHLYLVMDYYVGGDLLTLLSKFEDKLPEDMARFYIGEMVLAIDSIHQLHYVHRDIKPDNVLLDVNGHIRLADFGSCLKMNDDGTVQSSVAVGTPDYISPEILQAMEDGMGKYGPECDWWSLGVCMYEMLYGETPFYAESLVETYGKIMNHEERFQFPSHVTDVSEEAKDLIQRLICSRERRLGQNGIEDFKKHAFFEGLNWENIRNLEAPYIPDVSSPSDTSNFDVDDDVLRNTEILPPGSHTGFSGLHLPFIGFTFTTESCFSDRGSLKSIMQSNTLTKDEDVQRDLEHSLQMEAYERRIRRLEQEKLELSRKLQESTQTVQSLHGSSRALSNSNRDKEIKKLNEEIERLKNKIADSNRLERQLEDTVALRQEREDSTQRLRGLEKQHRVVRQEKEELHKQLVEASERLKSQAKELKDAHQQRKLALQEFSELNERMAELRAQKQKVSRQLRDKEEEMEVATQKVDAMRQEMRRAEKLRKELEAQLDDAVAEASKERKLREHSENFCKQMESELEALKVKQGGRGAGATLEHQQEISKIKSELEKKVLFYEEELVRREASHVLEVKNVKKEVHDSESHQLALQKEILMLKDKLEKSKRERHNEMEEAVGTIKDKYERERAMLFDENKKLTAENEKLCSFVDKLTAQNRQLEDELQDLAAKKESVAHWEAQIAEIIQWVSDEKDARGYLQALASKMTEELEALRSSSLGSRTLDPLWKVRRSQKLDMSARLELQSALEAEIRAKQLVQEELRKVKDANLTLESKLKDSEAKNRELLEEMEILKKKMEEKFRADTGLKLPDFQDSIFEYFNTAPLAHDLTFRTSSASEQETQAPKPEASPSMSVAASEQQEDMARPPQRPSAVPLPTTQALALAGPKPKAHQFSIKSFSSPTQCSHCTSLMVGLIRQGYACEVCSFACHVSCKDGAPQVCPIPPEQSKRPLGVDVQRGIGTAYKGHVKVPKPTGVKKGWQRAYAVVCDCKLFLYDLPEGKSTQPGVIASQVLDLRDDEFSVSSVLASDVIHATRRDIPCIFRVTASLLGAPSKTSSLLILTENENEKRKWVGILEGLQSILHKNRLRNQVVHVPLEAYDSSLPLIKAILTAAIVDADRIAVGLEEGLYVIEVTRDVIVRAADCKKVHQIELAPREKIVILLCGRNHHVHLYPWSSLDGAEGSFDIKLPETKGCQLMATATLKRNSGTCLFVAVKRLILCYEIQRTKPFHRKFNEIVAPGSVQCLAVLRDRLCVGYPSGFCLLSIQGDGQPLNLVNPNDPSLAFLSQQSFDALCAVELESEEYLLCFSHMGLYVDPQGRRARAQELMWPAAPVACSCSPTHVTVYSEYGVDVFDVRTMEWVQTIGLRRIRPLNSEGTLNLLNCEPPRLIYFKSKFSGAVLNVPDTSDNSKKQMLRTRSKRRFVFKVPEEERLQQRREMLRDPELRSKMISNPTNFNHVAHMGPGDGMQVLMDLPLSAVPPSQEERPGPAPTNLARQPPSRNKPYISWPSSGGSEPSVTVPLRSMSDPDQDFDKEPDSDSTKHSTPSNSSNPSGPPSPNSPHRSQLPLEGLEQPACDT
Cyclin-dependent kinase 8/19, sequence (P49336 whole entry, looked up): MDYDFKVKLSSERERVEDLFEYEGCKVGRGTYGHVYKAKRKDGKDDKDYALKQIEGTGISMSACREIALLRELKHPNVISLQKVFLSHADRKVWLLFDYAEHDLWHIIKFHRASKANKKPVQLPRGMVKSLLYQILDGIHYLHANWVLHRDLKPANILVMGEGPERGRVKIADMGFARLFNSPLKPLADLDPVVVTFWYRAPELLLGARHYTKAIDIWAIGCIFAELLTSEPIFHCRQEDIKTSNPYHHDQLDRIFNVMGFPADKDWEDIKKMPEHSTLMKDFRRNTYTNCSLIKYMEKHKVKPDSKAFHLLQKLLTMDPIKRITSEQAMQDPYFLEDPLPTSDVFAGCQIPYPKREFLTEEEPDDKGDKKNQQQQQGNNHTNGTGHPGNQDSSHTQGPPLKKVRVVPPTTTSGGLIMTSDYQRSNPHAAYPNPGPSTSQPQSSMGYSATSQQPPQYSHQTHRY
Cyclin-dependent kinase 8/19, sequence (Q9BWU1 whole entry, looked up): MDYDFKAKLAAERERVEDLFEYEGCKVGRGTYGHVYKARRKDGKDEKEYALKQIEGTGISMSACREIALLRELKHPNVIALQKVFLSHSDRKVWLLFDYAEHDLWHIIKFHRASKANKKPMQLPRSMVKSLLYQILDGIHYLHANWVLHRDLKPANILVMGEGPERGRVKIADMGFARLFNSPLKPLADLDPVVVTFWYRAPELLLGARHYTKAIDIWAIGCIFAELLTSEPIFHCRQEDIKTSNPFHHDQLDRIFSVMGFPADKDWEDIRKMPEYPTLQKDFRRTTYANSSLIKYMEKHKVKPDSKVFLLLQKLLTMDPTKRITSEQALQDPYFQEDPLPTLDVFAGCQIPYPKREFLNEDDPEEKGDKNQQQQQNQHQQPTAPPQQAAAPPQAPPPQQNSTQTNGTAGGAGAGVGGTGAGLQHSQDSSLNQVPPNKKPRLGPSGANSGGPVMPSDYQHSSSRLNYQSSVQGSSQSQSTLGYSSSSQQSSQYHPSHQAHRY
Ribosomal protein S6 kinase alpha-5, sequence (O75582 whole entry, the tested form may be a part): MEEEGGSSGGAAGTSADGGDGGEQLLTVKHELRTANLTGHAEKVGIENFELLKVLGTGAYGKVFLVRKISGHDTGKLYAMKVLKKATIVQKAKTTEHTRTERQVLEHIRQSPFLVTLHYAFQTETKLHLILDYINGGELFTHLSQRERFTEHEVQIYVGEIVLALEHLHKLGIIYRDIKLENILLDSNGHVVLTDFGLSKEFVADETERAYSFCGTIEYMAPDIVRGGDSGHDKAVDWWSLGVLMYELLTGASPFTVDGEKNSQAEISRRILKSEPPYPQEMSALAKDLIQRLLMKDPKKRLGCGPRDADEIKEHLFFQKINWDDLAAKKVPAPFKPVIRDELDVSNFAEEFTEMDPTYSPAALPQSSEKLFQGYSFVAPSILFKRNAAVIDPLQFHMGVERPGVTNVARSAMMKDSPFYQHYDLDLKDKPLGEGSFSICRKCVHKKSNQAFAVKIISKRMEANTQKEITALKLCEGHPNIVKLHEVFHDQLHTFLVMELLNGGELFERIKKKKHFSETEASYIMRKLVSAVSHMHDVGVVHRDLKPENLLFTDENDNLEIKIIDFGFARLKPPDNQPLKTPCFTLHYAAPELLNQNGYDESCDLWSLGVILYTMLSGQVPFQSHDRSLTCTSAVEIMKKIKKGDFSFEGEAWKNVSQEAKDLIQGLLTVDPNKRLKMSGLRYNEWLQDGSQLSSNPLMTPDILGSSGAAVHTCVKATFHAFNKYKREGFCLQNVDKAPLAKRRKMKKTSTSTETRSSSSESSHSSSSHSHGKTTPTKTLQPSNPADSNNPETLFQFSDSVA

Question: With `CCOc1cc(N2CCC(O)CC2)ccc1Nc1ncc2c(n1)N(C)c1ccccc1C(=O)N2C` as the compound, how does the pIC50 [1] read?
Answer: < 4.30

Question: And the IC50 [2]?
Answer: > 50 µM

Question: And the pIC50 [3]?
Answer: < 4.30

Question: And the inhibition [4]?
Answer: 15.7%

Question: What about the inhibition at 50 µM [5] of the same compound?
Answer: -27.3%

Question: What about the inhibition [6] of the same compound?
Answer: -8.1%

Question: What about the inhibition [7] of the same compound?
Answer: 0%

Question: And the inhibition [8]?
Answer: 10.4%

Question: What about the inhibition [9] of the same compound?
Answer: -5%

Question: And the inhibition at 50 µM [10]?
Answer: -27.1%

Question: What about the inhibition [11] of the same compound?
Answer: 2.3%

Question: What about the inhibition [12] of the same compound?
Answer: -7.5%

Question: And the inhibition [13]?
Answer: -2.9%

Question: What about the inhibition [14] of the same compound?
Answer: 8.1%

Question: What about the AUC(0-inf) [15] of the same compound?
Answer: 1.9 µM·h

Question: And the Activity [16]?
Answer: < 0.2 mg/dL

Question: And the Activity (Lewis lung carcinoma)?
Answer: Active
